Article PMC5559291 (Journal of the American Chemical Society, 2015)
Where two headings read alike, the source gives them in different places.

Key:
[1] = 37° C; cited from earlier work
[2] = Sedimentation velocity; assay type: physicochemical
[3] = assay type: physicochemical; details: from sedimentation velocity on diluted samples
Method in brief: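 Diluted neutral-pH and protofibril Aβ40 samples were loaded into 12 mm path-length cells, equilibrated 2 h at 20.0° C, and spun at 20,000-50,000 rpm. Detection used absorbance at 280 nm and Rayleigh interference. Data were analysed as continuous c(s) distributions of Lamm equation solutions with maximum-entropy regularization, and sedimentation coefficients were corrected to 20° C water.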

[4] = assay type: physicochemical
[5] = Size exclusion chromatography; assay type: physicochemical; details: protofibril sample; SEC deemed unreliable by the authors
Method in brief: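 Superose 6 10/300 GL column (Vc = 24 ml); 50 μl Aβ40 sample injected and eluted at 0.5 ml/min. The column was equilibrated in either 10 mM sodium phosphate (pH 7.4) or 20 mM NaOH, with or without 150 mM NaCl. Apparent molecular weight was read from elution volume.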

[6] = Persistence of Aβ40 protofibrils in quiescent solution; assay type: physicochemical
[7] = typical values; cited from earlier work
[8] = ref 7c, 7d, cited from earlier work
[9] = protofibril sample, 2.0 mM Aβ40

Substance | time for subsequent conversion to fibrils [1] | apparent molar mass of slowly sedimenting species ([2]; neutral pH sample, 2.0 mM Aβ40) | estimated molar masses of aggregates ([2]; neutral pH sample, 2.0 mM Aβ40) | sedimentation coefficients of aggregates (broadly distributed around) ([2]; neutral pH sample, 2.0 mM Aβ40) | aggregates as fraction of the loading signal ([2]; neutral pH sample, 2.0 mM Aβ40, pH 7.5) | sedimentation coefficient of slowly sedimenting species ([2]; neutral pH sample, 2.0 mM Aβ40, remaining material) | apparent molar masses of rapidly sedimenting species [2, 9] | fraction of material consisting of rapidly sedimenting species [2, 9] | quasi-equilibrium solubility of Aβ40 assemblies ([3]; neutral pH sample) | quasi-equilibrium solubility of Aβ40 assemblies ([3]; protofibril sample) | monomeric fraction ([4]; high pH samples) | fraction of protofibrillar assemblies ([4]; protofibril samples) | apparent molecular weight of a large fraction of material [5] | stability of protofibrils ([6]; quiescent solutions at pH 7.5, TEM) | persistence of protofibrils ([6]; room temperature, without sonication or agitation of the Aβ40 solution) | quasi-equilibrium solubility of mature fibrils [7] | incubation time for evolution of spherical assemblies to mature fibrils ([8]; TEM, without sonication or agitation) | size of long-lived spherical assemblies ([8]; formed at 4° C, pH 7.4, 100 μM peptide)
Aβ42: 42-residue amyloid-β peptide; literature results only | ≤ 12 days |  |  |  |  |  |  |  |  |  |  |  |  |  |  |  |  | 
Aβ40: 40-residue amyloid-β peptide, made by FMOC solid-phase synthesis |  | 4.7 kDa | around 0.4 MDa | around 11 S | approximately 75% | ~0.6 S | roughly 10 MDa | approximately 95% | greater than 10 μM | greater than 10 μM | > 90% | > 90% | greater than 1 MDa | stable for at least several weeks | at least 20 days | less than 1 μM | more than 50 h | ~650 kDa
